The list is not random: actives were taken first. Their share in the collection is about 5.1%.
STAT3 act – STAT3 signaling activation; U3A cells, IL-6 STAT3-luciferase reporter, luminescence; 100% = signal with IL-6 EC80 alone; activation (% of control), % at 5.6 µM; hit rate 0.91% among 190,000; AID 871;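 active means activation above the screen-wide mean of compound activation plus 3 SD, cut at about 130% in these data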;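 further: 0% = background luminescence of wells with medium and substrate only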
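system = STAT3-luciferase reporter U3A cells | reagent = IL-6 stimulus at 33 ng/mL final | timing = 1 h compound pre-exposure, 6 h IL-6 stimulation, 37 °C | measured by = luminescence | evaluation = % activation versus median of IL-6-stimulated wells | control set = IL-6-only wells as 100% reference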
APP 5'UTR act – APP 5'UTR luciferase reporter activation; AID 1276; activation, % at 2 µM; SH-SY5Y APP 5'UTR luciferase reporter, luminescence; zero percent = DMSO vehicle wells; hit rate 1% among 190,000;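 active means activation above a set limit, based on mean plus 3 SD of controls, cut at about 140% in these data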
STAT1 act – activators of IFN-gamma induced STAT1 signaling. NIH 3T3 STAT1-luciferase reporter, luminescence; 100% = IFN-gamma alone, no compound. activation (% of control), % at 5.5 µM. hit rate 2.6% among 200,000;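 active means activation above the screen-wide mean activation plus 3 SD, cut at about 130% in these data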;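 further: raw ratio to IFN-gamma control signal so 100% means no change and 0% no light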
STAT1 inh – STAT1 signaling inhibition | NIH 3T3 STAT1-luciferase reporter, IFN-gamma, luminescence | inhibition, % at 5.5 µM | hit rate 0.35% among 200,000 | AID 920;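 active means inhibition above a set limit, the mean inhibition across all tested compounds plus 3 SD, cut at about 34% in these data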;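 further: 0% = IFN-gamma with DMSO and 100% = IFN-gamma with 300 µM nifuroxazide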
NF-kB expr up – raises NF-kB expression in human neuronal cells; NF-kB reporter expression; stronger effect = higher value; fold change at 12.5 µM; hit rate 1.6% among 190,000; in the data active means fold change above about 3.3
STAT3 blocker – reduces IL-6 driven STAT3 reporter signal; inhibition, % at 5.5 µM; AID 862; hit rate 0.89% among 190,000; U3A cells, IL-6 STAT3-luciferase reporter, luminescence; host cell line lacks STAT1;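 active means inhibition above the mean inhibition across all screened compounds plus 3 SD, cut at about 44% in these data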;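 further: 0% = DMSO only wells and 100% = 100 µM nifuroxazide control wells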
The depositor's hits bear a star; nt = no result shown.

SMILES | STAT3 act | APP 5'UTR act | STAT1 act | STAT1 inh | NF-kB expr up | STAT3 blocker
CCOC(=O)c1[nH]c(C=O)c(C(=O)OCC)c1C | 106 | -91 | 106 | -7 | 1.4 | -5
CC1CCC(NC(=O)C2CC(=O)N(c3ccc4c(c3)OCCO4)C2)CC1 (stereo unspecified) | 103 | 4 | 101 | 0 | 1.1 | -2
Cc1ccc(OCC(=O)O/N=C(\N)c2ccccn2)cc1 | 112 | 101 | 144* | -47 | 2.5 | -3
CC(C)c1ccc(/C=C2\NC(=S)N(Cc3cccnc3)C2=O)cc1 | 74 | -2 | 88 | 12 | 1.2 | 34
CCOc1ccc(-n2c(SCc3ccc([N+](=O)[O-])cc3)nnc2-c2ccccc2)cc1 | 101 | 12 | 107 | -7 | 0.69 | -4
Cc1ccc([N+](=O)[O-])cc1N=Nc1c(-c2ccc([N+](=O)[O-])cc2)[nH]n(C(N)=S)c1=O | 65 | -24 | 67 | 35* | 0.51 | 46*
COc1cccc(OC)c1CC1SC(=O)NC1=O (stereo unspecified) | 119 | -1 | 116 | -18 | 1.3 | -20
O=c1c2c(nc3cc(-c4cccc(F)c4)[nH]n13)CCC2 | 80 | 109 | 130* | -32 | 4.2* | 27
COCCNC(=O)c1cc2sc3ccccc3c2s1 | 87 | 104 | 137* | -41 | 2.3 | 18
COc1cccc(/C=N/Nc2ccc(C(=O)O)cc2)c1O | 15 | -80 | 17 | 91* | 0.62 | 100*
COc1cccc(-c2nc(-c3ccc4c(c3)NC(=O)CO4)cs2)c1 | 102 | 52 | 142* | -48 | 1.6 | 6
Cc1csc(NC(=O)CSc2nnc(-c3ccccc3)o2)n1 | 111 | 136* | 126 | -29 | 3.1 | -5
Cc1ccc(/C=C/S(=O)(=O)NCc2ccc(F)cc2)cc1 | 102 | 0 | 94 | 5 | 1.3 | -1
N/C(=N\OC(=O)Cc1ccccc1)c1cccc(Br)c1 | 96 | 0 | 116 | -17 | nt | 10
Cc1cc(O)ccc1Nc1nc(-c2cccs2)cs1 | 97 | 148* | 121 | -22 | 7.2* | 12
COC(=O)c1ccc(CN2C(=O)NC3(CCCCC3)C2=O)cc1 | 116 | 5 | 118 | -19 | 2.7 | -19
Cc1cc(C)c2cc(CN(Cc3cccnc3)C(=O)c3ccc(F)cc3)c(Cl)nc2c1 | 106 | 8 | 105 | -6 | 0.6 | 4
COc1ccc(-n2c(-c3ccc(Br)cc3)c[n+]3c2CCC3)cc1 | 83 | -7 | 79 | 21 | 0.9 | 22
C=CCn1c(COc2ccccc2)nnc1SC(C)C(=O)N/N=C/c1cc(Cl)ccc1O (stereo unspecified) | 105 | -4 | 106 | -7 | 3.5* | 0
COc1ccccc1C(=O)O/N=C(\N)c1ccccc1Cl | 109 | 49 | 139* | -44 | 2.7 | -11
COc1ccc(N2C(=S)NC3N2C(=S)NC3(C)c2ccccc2)cc1 (stereo unspecified) | 87 | 55 | 125 | -29 | 6.7* | 24
Clc1cccc(Cl)c1CSc1cc2c(nn1)-c1ccccc1CC2 | 95 | -4 | 110 | -11 | 1.3 | 7
Cc1ccc(-n2nnc(-c3cc4ccccc4nc3Cl)n2)cc1 | nt | 5 | 90 | 12 | 1.7 | nt
COc1ccc(/C=C/C(=O)Nc2ccccc2C(=O)O)cc1 | 58 | 152* | 63 | 39* | 3 | 51*
CC(=O)c1ccc(Nc2ccc(-c3ccccc3F)nn2)cc1 | 85 | 146* | 142* | -47 | 6.9* | 19
SMILES | STAT3 act | APP 5'UTR act | STAT1 act | STAT1 inh | NF-kB expr up | STAT3 blocker
Cc1nnc(N2CCOCC2)c2nn(-c3ccccc3)c(C)c12 | 90 | -17 | 98 | 2 | 1.1 | 13
CC(C)c1ccc2oc(-c3ccc(NC(=O)c4ncn[nH]4)cc3)nc2c1 | 93 | 70 | 136* | -35 | 1.3 | 12
Cc1ccc(OC(=O)COc2ccccc2)c(-n2nc3ccccc3n2)c1 | 107 | 60 | 114 | -15 | 4.8* | -5
CN(C)/C=N/c1ncn(-c2ncc(C(F)(F)F)cc2Cl)n1 | 109 | 77 | 133* | -36 | 0.81 | -7
Cc1ccc(NC(=O)CSc2ccccc2NC(=O)c2ccccc2Cl)cc1Cl | 103 | 4 | 107 | -8 | 1.1 | -4
Cc1ccn2cc(-c3ccc(NS(=O)(=O)c4ccccc4)cc3)nc2c1 | 91 | 7 | 130* | -34 | 1.2 | 13
O=C(/C=C\c1ccccc1)Nc1nccs1 | 81 | 168* | 118 | -19 | 6.5* | 25
COc1ccc(N=Cc2oc3ccc4ccccc4c3c2O)cc1 | 134* | 57 | 128 | -29 | 2.3 | -29
Cc1nc2ccc(S(=O)(=O)NCC(=O)NC(C)c3ccccc3)cc2s1 (stereo unspecified) | 94 | 17 | 97 | 1 | 1.4 | 11
CC(=O)Nc1cc(OC(C)=O)c2nonc2c1OC(C)=O | 105 | -17 | 12 | 95* | nt | -2
O=C(Nc1ccc2c(c1)OCO2)OCc1ccccc1 | 99 | 140* | 135* | -38 | 5.1* | 6
O=C(O)c1sc2cc(C(F)(F)F)cnc2c1-c1cccs1 | 101 | 3 | 107 | -8 | 1.1 | -1
COc1cc(OC)cc(C(=O)Nc2nc3ccc(S(C)(=O)=O)cc3s2)c1 | 92 | 37 | 103 | -3 | 0.78 | 14
Cc1[nH]c2ccc(C(=O)N3CCCCC3)cc2c1C | 109 | 140* | 145* | -51 | 4.2* | -8
Oc1ccc(/C=N/Nc2cccc3cccnc23)c(O)c1 | 85 | 49 | 89 | 13 | 11* | 25
COC(=O)c1ccc(CSC2=NCCS2)cc1 | 110 | 61 | 130* | -34 | 1.9 | -12
O=C(COC(=O)/C=C/c1ccccc1[N+](=O)[O-])NCC1CCCO1 (stereo unspecified) | 102 | 8 | 91 | 8 | 0.93 | 1
COc1ccccc1NC(=O)CN(Cc1ccco1)C(=O)c1ccc(Cl)nc1 | 102 | 6 | 101 | -3 | 1.3 | 5
Nc1ccc2nc(-c3ccc(Cl)cc3)[nH]c2c1 | nt | 61 | nt | nt | 8.5* | nt
Cc1ccc(OCC(=O)Nc2ccc(F)cc2)c([N+](=O)[O-])n1 | 99 | 68 | 142* | -46 | 1.2 | 4
Cn1c(Cn2cnc([N+](=O)[O-])n2)nnc1SCC(=O)Nc1ccccc1 | 105 | -1 | 96 | 5 | 1.1 | -2
CN(C)c1ccc(C(=S)NC2CCCCC2)cc1 | 114 | 83 | 132* | -36 | 3.4* | -11
O=c1[nH]c(SCc2ccccc2F)nc2ccccc12 | 97 | -2 | 105 | -7 | 1.2 | 8
C(=C\c1nc2ccccc2[nH]1)/c1ccccc1 | 37 | 192* | 61 | 43* | 3.1 | 82*
